Test results as given in PubChem BioAssay.
Results filed as inconclusive are left out.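 How the source made its calls, unless noted: active means viability increase at or above a cutoff of the median across tested compounds plus 3 SD (cut at about 8.5% in these data, passing the limit was not always enough); inconclusive means some gains above the cutoff, reason not given; inactive means the rest.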

Legend:
[1] = S. cerevisiae growth inhibition in permissive medium (OD615), pilot counter-assay for S. cerevisiae lifespan shortening project, permissive growth control (AID 705;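 active means growth inhibition above 25% in both replicates, a cutoff set 3 SD above the mean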); conditions: OD615, 24 h, at 10 µM, hits give high values
Outline: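 System: S. cerevisiae with engineered DeaD lifespan system. Medium: SC raffinose/galactose permissive medium. Doses: single compound dose of 10 µM, 0.25% DMSO final. Schedule: 24 h exposure, 30 °C. Measured by: OD615 turbidity read. Read-out: growth inhibition.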

[2] = S. cerevisiae growth inhibition in restrictive medium, OD615, pilot screen, restrictive growth control, yeast lifespan reduction project (AID 706;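 active means growth inhibition above a set limit, 3 SD over mean compound inhibition, in both replicates, cut at about 43% in these data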;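 further: modified DeaD lifespan yeast strain shifted to restrictive glucose medium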); conditions: OD615, 48 h, at 10 µM, hits give high values
Outline: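 Assay system – genetically modified Saccharomyces cerevisiae, DeaD replicative lifespan assay strain · Medium – CSMM-D glucose medium · Doses – 10 µM compound, 0.25% DMSO · Times – 4 h pre-incubation, 48 h exposure at 30 °C · Signal – optical density at 615 nm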

[3] = doxorubicin toxicity protection in MRP-1 cells – H69AR cells, CellTiter-Glo, duplicate, MRP-1 activator project, pilot screen (AID 807); conditions: H69AR viability with doxorubicin, CellTiter-Glo luminescence; at 10 µM; hits give high values;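 further: compound pretreatment 18-22 h then 72 h combined with doxorubicin; 0% = doxorubicin alone and 100% = vehicle without doxorubicin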
[4] = viability of HCT116 without oncogenic beta-catenin – human colon tumor cells, pilot screen (AID 823;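 active means cell viability at or below a set limit in both duplicate runs, the limit being the all-compound median minus 4 SD, cut at about 23% in these data, passing the limit was not always enough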;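 further: 0% = wells killed by 20 µM Hyamine and 100% = untreated DMSO cell wells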); conditions: HCT116 beta-catenin knockout viability, CellTiter-Glo, 60 h; at 10 µM; hits give low values
[5] = viability of PTEN-null HCT116 cells – cell-based, HCT116 clonal line, CellTiter-Glo, pilot screen (AID 824;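 active means viability at or below 27.92% in each of two runs, the all-compound median minus 4 SD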;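 further: 0% = 20 µM Hyamine control and 100% = vehicle cell control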); conditions: HCT116 PTEN-deleted viability, 60 h, at 10 µM, hits give low values
[6] = RAM pathway blockade in budding yeast – dse1pr::URA3 reporter, 5-FOA selection, pilot screen (AID 869;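 active means inhibition over a set limit, the all-compound mean plus 3 SD, in both replicate runs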;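 further: 0% = DMSO wells with no growth and 100% = 10 µM 1-NA-PP1 with full growth; RAM network block rescues cells from 5-FOA so hits raise OD615 growth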); conditions: S. cerevisiae dse1pr::URA3 5-FOA growth, OD615, 2 d; at 10 µM; hits give high values; strain carries analog-sensitive mutant Cbk1 kinase
[7] = RAM signaling pathway blockade in yeast – S. cerevisiae, Pdr1DBD-CYC8 efflux-inhibited sensitized strain, primary screen (AID 1298;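 active means RAM network inhibition above 8.4% in each of two replicates, 3 SD over the compound average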;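 further: 0% = DMSO untreated cells without growth and 100% = 10 µM 1-NA-PP1 full growth; higher means more yeast growth rescued from 5-FOA killing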); conditions: S. cerevisiae cbk1-as DSE1-URA3 strain, 5-FOA growth OD615, 2 d; at 50 µM; hits give high values

O=C(COc1cc(=O)n2c(n1)SCCC2)c1ccccc1
inactive: growth inhibition [1] -6.77% | growth inhibition [2] -2.62% | viability increase [3] -1.08% | viability [4] 102% | viability [5] 92.7% | inhibition [6] 1.56% | RAM network inhibition [7] 1.89%

COc1cc(OC)cc(-c2nc(-c3ccc(Br)cc3)no2)c1
inactive: growth inhibition [1] -13.6% | growth inhibition [2] -13.2% | viability increase [3] 1.86% | viability [4] 94% | viability [5] 89.2% | inhibition [6] 3.5% | RAM network inhibition [7] 8.01%

Cn1c(=NC(=O)C2CC2)sc2cccc(F)c21
inactive: growth inhibition [1] -10.3% | growth inhibition [2] 8.25% | viability increase [3] -4.82% | viability [4] 88.3% | viability [5] 89% | inhibition [6] 0.96% | RAM network inhibition [7] 6.98%

Cc1ccc(C2c3c(oc4cc(C)c(C)cc4c3=O)C(=O)N2CCCN2CCOCC2)cc1 (configuration not stated)
inactive: growth inhibition [1] -5.16% | growth inhibition [2] -18.6% | viability increase [3] -4.87% | viability [4] 83.3% | viability [5] 90% | inhibition [6] 3.33% | RAM network inhibition [7] -0.94%

CC(C)(C)n1nc2c(c1NC(=O)Cc1ccc(F)cc1)CSC2
inactive: growth inhibition [1] 1.52% | growth inhibition [2] -7.53% | viability increase [3] -0.87% | viability [4] 94% | viability [5] 88.2% | inhibition [6] 2.36% | RAM network inhibition [7] 5.41%

COC(=O)C(C)Sc1nnc(Cc2cc(=O)[nH]c(=O)[nH]2)n1-c1ccc(OC)cc1 (configuration not stated)
inactive: growth inhibition [1] 8.07% | growth inhibition [2] 4.31% | viability increase [3] 0.81% | viability [4] 106% | viability [5] 101% | inhibition [6] 1.41% | RAM network inhibition [7] 2.47%

CCOC(=O)c1ccn(-c2nc(-c3ccco3)cc(C(F)(F)F)n2)n1
inactive: growth inhibition [1] -8.11% | growth inhibition [2] 6.16% | viability increase [3] 1.27% | viability [4] 106% | viability [5] 97.8% | inhibition [6] -0.505% | RAM network inhibition [7] 4.89%

O=C(Nc1sc2c(c1C(=O)O)CCCC2)c1cccs1
inactive: growth inhibition [1] 5.62% | growth inhibition [2] 15.9% | viability increase [3] -1.03% | viability [4] 79.5% | viability [5] 57% | inhibition [6] -1.22% | RAM network inhibition [7] -2.15%

O=C(O)CC(Cn1cnnn1)c1ccccc1 (configuration not stated)
inactive: growth inhibition [1] 3.8% | growth inhibition [2] -2.96% | viability increase [3] -0.66% | viability [4] 103% | viability [5] 101% | inhibition [6] 1.12% | RAM network inhibition [7] 2.58%

Cc1cc(C(=O)NCc2ccc3c(c2)OCO3)n(-c2ccccc2)n1
inactive: growth inhibition [1] -8.49% | growth inhibition [2] -5.84% | viability increase [3] -0.01% | viability [4] 92.2% | viability [5] 96.3% | inhibition [6] 0.985% | RAM network inhibition [7] 4.44%

CC(=O)NCc1nc2ccccc2n1Cc1ccccc1F
inactive: growth inhibition [1] -7.66% | growth inhibition [2] -15.8% | viability increase [3] -0.31% | viability [4] 108% | viability [5] 104% | inhibition [6] 3.39% | RAM network inhibition [7] 2.03%

CC(C)n1c(C(O)c2ccccc2)nc2ccccc21 (configuration not stated)
inactive: growth inhibition [1] -5.87% | growth inhibition [2] -13.6% | viability increase [3] 0.37% | viability [4] 97.6% | viability [5] 88.1% | inhibition [6] 1.4% | RAM network inhibition [7] 4.24%

COc1ccc(S(=O)(=O)N2CCN(C)CC2)cc1Br
inactive: growth inhibition [1] -1.05% | growth inhibition [2] 9.22% | viability increase [3] -2.75% | viability [4] 95% | viability [5] 92% | inhibition [6] 1.01% | RAM network inhibition [7] -0.01%

CCn1c(SCC(=O)Nc2ccccc2C(=O)OC)nc2c1c(=O)n(C)c(=O)n2C
inactive: growth inhibition [1] -6.03% | growth inhibition [2] -4.93% | viability increase [3] -3.55% | viability [4] 92% | viability [5] 86.6% | inhibition [6] 3.68% | RAM network inhibition [7] 5.2%

CCN(CC)CCCNc1nc2ccccc2[nH]1
inactive: growth inhibition [1] -4% | growth inhibition [2] -5.4% | viability increase [3] -0.63% | viability [4] 99% | viability [5] 98.3% | inhibition [6] 0.52% | RAM network inhibition [7] 4.31%

CCn1c(C2CC(=O)N(c3cc(C)cc(C)c3)C2)nc2ccccc21 (configuration not stated)
inactive: growth inhibition [1] -6.28% | growth inhibition [2] -7% | viability increase [3] -4.36% | viability [4] 87% | viability [5] 85% | inhibition [6] 1.13% | RAM network inhibition [7] 4.85%

Cc1onc(-c2ccccc2Cl)c1C(=O)Nc1c(C)n(C)n(-c2ccccc2)c1=O
inactive: growth inhibition [1] -7.2% | growth inhibition [2] 3.75% | viability increase [3] 0.84% | viability [4] 104% | viability [5] 103% | inhibition [6] 0.355% | RAM network inhibition [7] 3.34%

CCCCSC1=C(C#N)C(c2ccccc2C)CC(=O)N1 (configuration not stated)
inactive: growth inhibition [1] -14.2% | growth inhibition [2] 3.23% | viability increase [3] -2.96% | viability [4] 95.1% | viability [5] 79.6% | inhibition [6] 1.03% | RAM network inhibition [7] 5.84%

COc1ccc(CCNC(=O)CN2CCOc3ccccc32)cc1OC
inactive: growth inhibition [1] -23.7% | growth inhibition [2] 13.9% | viability increase [3] -6.27% | viability [4] 100% | viability [5] 96.8% | inhibition [6] 0.49% | RAM network inhibition [7] 1.27%

Cc1cccc(CN2CCN(CC(=O)NCc3ccc(F)cc3)C2=O)c1
inactive: growth inhibition [1] -2.2% | growth inhibition [2] -1.6% | viability increase [3] 0.82% | viability [4] 104% | viability [5] 104% | inhibition [6] 0.03% | RAM network inhibition [7] 3.27%

COc1ccc(C2NC(=O)NC(C)=C2C(=O)Nc2cccc(C)c2C)cc1 (configuration not stated)
inactive: growth inhibition [1] -6.41% | growth inhibition [2] 1.47% | viability increase [3] -1.09% | viability [4] 101% | viability [5] 103% | inhibition [6] 0.77% | RAM network inhibition [7] 1.64%

O=C1NC(c2cccs2)C(C(=O)c2ccccc2)C(O)(C(F)(F)F)N1 (configuration not stated)
inactive: growth inhibition [1] -0.14% | growth inhibition [2] -7.88% | viability increase [3] -0.03% | viability [4] 94.8% | viability [5] 90.4% | inhibition [6] 0.61% | RAM network inhibition [7] 0.87%

C=C(C)Cn1c(N2CCCC2)nc2c1c(=O)[nH]c(=O)n2C
inactive: growth inhibition [1] -1.91% | growth inhibition [2] -5.8% | viability increase [3] -1.97% | viability [4] 108% | viability [5] 96.6% | inhibition [6] 1.32% | RAM network inhibition [7] 2.05%

O=C(Cn1c(=O)oc2cc(S(=O)(=O)N3CCc4ccccc43)ccc21)N1CCCCC1
inactive: growth inhibition [1] -2.98% | growth inhibition [2] -7.46% | viability increase [3] -2.88% | viability [4] 98.1% | viability [5] 80.5% | inhibition [6] -0.125% | RAM network inhibition [7] 2.79%

COc1cc(C(=O)Nc2ccc(S(=O)(=O)Nc3onc(C)c3C)cc2)cc(OC)c1OC
inactive: growth inhibition [1] -5.13% | growth inhibition [2] -14.8% | viability increase [3] 0.55% | viability [4] 104% | viability [5] 105% | inhibition [6] 0.945% | RAM network inhibition [7] 4%

Cc1ccc(-c2ccc(CCC(=O)O)n2CC(=O)O)cc1
inactive: growth inhibition [1] -3.08% | growth inhibition [2] -11.2% | viability increase [3] -1.34% | viability [4] 98.7% | viability [5] 107% | inhibition [6] 1.36% | RAM network inhibition [7] 1.3%

COc1ccccc1NC(=O)NCCN1C(=O)C2C3C=CC(C3)C2C1=O (configuration not stated)
inactive: growth inhibition [1] -16.2% | growth inhibition [2] -7.88% | viability increase [3] -0.36% | viability [4] 106% | viability [5] 105% | inhibition [6] 1.71% | RAM network inhibition [7] 5.38%

O=C1C2C(c3ccccc3)C=CC(c3ccccc3)C2C(=O)N1CCO (configuration not stated)
inactive: growth inhibition [1] -10.9% | growth inhibition [2] -8.43% | viability increase [3] -3.35% | viability [4] 94.7% | viability [5] 95.3% | inhibition [6] 0.33% | RAM network inhibition [7] 4.03%

COc1ccc(OC)c2c1sc(=NC(=O)CN1C(=O)CCC1=O)n2C
inactive: growth inhibition [1] -3.75% | growth inhibition [2] 5.91% | viability increase [3] -1.92% | viability [4] 92.7% | viability [5] 87.4% | inhibition [6] 1.16% | RAM network inhibition [7] 2.41%

CS(=O)(=O)N(CC(=O)NCc1ccco1)c1cc(C(F)(F)F)ccc1Cl
inactive: growth inhibition [1] 0.43% | growth inhibition [2] -4.23% | viability increase [3] -3.09% | viability [4] 99% | viability [5] 92.8% | inhibition [6] 0.68% | RAM network inhibition [7] 2.65%

CC(CCc1ccccc1)C(=O)NO (configuration not stated)
inactive: growth inhibition [1] -6.16% | growth inhibition [2] -10.5% | viability increase [3] -3.84% | viability [4] 95.6% | viability [5] 91.6% | inhibition [6] 0.87% | RAM network inhibition [7] 1.5%

CCOc1ccc(N(CC(=O)OC)S(=O)(=O)c2c(C)noc2C)cc1
inactive: growth inhibition [1] 3.84% | growth inhibition [2] -0.545% | viability increase [3] -1.21% | viability [4] 87.4% | viability [5] 95.1% | inhibition [6] -0.69% | RAM network inhibition [7] -0.31%

CCOc1ccccc1C1CC(c2ccc(F)cc2)Nc2nc(N)nn21 (configuration not stated)
inactive: growth inhibition [1] -2.63% | growth inhibition [2] 6.8% | viability increase [3] 1.61% | viability [4] 89.2% | viability [5] 90.1% | inhibition [6] 0.785% | RAM network inhibition [7] 2.07%

Cc1nc2ccccc2c2oc(C(=O)NCCN3CCN(C)CC3)cc12
inactive: growth inhibition [1] -12.1% | growth inhibition [2] -15.1% | viability increase [3] -1.69% | viability [4] 89.4% | viability [5] 98.8% | inhibition [6] 1.64% | RAM network inhibition [7] 3.28%

CCCN1C(=O)c2cc(C(=O)NC3CCCC3)ccc2C1O (configuration not stated)
inactive: growth inhibition [1] -10.3% | growth inhibition [2] -1.61% | viability increase [3] -2.46% | viability [4] 103% | viability [5] 95.5% | inhibition [6] 0.125% | RAM network inhibition [7] 9.43%

CCOC(=O)Nc1ccccc1C(=O)N1CCOCC1
inactive: growth inhibition [1] -8.68% | growth inhibition [2] -2.7% | viability increase [3] -0.42% | viability [4] 97.5% | viability [5] 98% | inhibition [6] 1.89% | RAM network inhibition [7] 2.52%
